AI-2 QS modul: modulators of Vibrio harveyi AI-2 quorum sensing system; 0.4% of 300,000 active; activity change, % at 7.5 µM; Vibrio harveyi JMH597 AI-2 luminescence/OD600 ratio, 9 h; stronger effect = lower value; strain lacks LuxN and CqsS sensors; 0 = neutral-control median; in the data active = activity change below about -75%, passing the limit was not always enough; inconclusive = no clear call, values can overlap the other calls;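 note: luminescence divided by OD600 gain over 9 h not by final OD600 alone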
PHOSPHO1 inh: blocks human PHOSPHO1 phosphatase activity | Q8TCT1 | recombinant PHOSPHO1, absorbance phosphatase assay | inhibition, % at 13.3 µM | 1.1% of 290,000 active | AID 1565; in the data active = inhibition above about 60%
Target sequence (Q8TCT1 whole entry, looked up): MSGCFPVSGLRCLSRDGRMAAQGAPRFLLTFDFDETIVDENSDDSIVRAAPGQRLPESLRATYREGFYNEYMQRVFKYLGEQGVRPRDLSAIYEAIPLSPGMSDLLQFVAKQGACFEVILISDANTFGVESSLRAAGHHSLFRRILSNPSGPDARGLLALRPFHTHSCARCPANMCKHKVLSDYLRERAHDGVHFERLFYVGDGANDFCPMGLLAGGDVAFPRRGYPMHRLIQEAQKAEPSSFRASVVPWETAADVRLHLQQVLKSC
ALR H2O2 inh: inhibitors of human sulfhydryl oxidase ALR; P55789; purified ALR, DTT oxidation, H2O2 HRP-luminol luminescence; inhibition, % (concentration not given with the values); 3.8% of 290,000 active; AID 485317;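 active = mean replicate inhibition above about 79%, with every replicate also reaching it, limit read from the data; inconclusive = only one of the two criteria met; inactive = mean below limit and not every replicate reaching it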
Target sequence (P55789 whole entry, looked up): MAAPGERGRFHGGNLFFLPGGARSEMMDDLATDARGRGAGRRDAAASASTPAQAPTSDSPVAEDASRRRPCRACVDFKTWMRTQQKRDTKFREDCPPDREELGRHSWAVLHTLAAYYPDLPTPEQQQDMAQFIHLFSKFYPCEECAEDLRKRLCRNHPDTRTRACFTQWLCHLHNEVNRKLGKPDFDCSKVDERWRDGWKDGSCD
HSF1 activator: increases HSF-1 driven luciferase reporter signal. NIH3T3-HGL HSF-1 luciferase reporter, MG132, 8 h; 100% = twice DMSO control signal. activation, % at 9 µM. 1.7% of 300,000 active. AID 504408;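 active = mean replicate activation of at least 50% with a set share of replicates each reaching 50%; inconclusive = only one of those two conditions met; inactive = mean below 50% and too few replicates reaching it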
HCV core dimer: HCV core protein dimerization inhibition; TR-FRET GST/Flag-core106 dimerization, 1536-well; 0.33% of 300,000 active; inhibition, % at 5 µM;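 active = inhibition above the mean of all tested compounds plus 3 SD, set per screening campaign, cut at about 45% in these data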
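Material: GST/Flag-tagged HCV core106 proteins. Incubation: 4 h, 22.5 °C incubation. Read-out basis: inhibition (%) from 671 over 617 nm ratio. Measured by: TR-FRET, excitation 340 nm, emission 617 and 671 nm.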
HSF1 inhib: HSF1 inhibition | NIH3T3-HGL HSE-luciferase, MG132-induced, luminescence 8 h; stronger effect = lower value | activity change, negative = inhibition, % at 7.5 µM (by protocol) | 0.77% of 300,000 active | AID 2098;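 active = more than half of replicate wells show activity change below -50%, luminescence cut by over half; inconclusive = some wells, but at most half, below -50%; inactive = no replicate well below -50%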;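 note: luciferase reports HSF-1 transcriptional activity via heat shock element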
Large screens that a line does not name were inactive. Compounds with a hit are over-represented: about 6.8% of the library has one in this group of screens.

CCn1c(SCc2ccc(OC)cc2)nnc1-c1ccncc1	none
CC(C)[C@H](N)c1nnc(SCC(=O)c2ccc(Cl)cc2)o1	PHOSPHO1 inh 82.1, ALR H2O2 inh 98.5
O=c1c(-c2cnn(-c3ccccc3)c2)coc2cc(O)ccc12	HSF1 activator 94.2
CC(C)Cn1c(N)c(C(=O)COC(=O)c2cc(-c3ccco3)nc3ccccc23)c(=O)n(C)c1=O	HCV core dimer 54
Cc1cc(C)nc(SCc2nnc(SCC(=O)Nc3ccc(Cl)c(C(F)(F)F)c3)o2)n1	none
CN(Cc1ccccc1Cl)C(=O)CNC(=O)C12CC3CC(CC(C3)C1)C2	none (no result: AI-2 QS modul, PHOSPHO1 inh, HSF1 activator, HCV core dimer, HSF1 inhib)
CCN(CC)CCn1c2c(c(SCC(=O)Nc3ccc4c(c3)OCCO4)nc1=O)CCCC2	none (no result: PHOSPHO1 inh)
CCOC(=O)CCC(=O)c1c(C)oc2ccc(OC)cc12	none
FC(F)(F)c1cccc(-n2cc(-c3ccccc3)[nH]c2=S)c1	none
Cc1ccc(Nc2c(-c3ccc(N4CCOCC4)cc3)nc3cnccn23)cc1	ALR H2O2 inh 98.9
Cc1ccc(S(=O)(=O)N(Cc2c(F)cccc2Cl)C(=O)N2CCN(C)CC2)cc1	none (no result: PHOSPHO1 inh)
CCc1ccc(OCC(=O)Nc2ccc(-c3nc4ccccc4o3)c(O)c2)cc1	none
O=C(NCCN1CCOCC1)c1cccs1	none
COc1ccccc1OCCCOc1ccc(C)cc1Br	HSF1 activator 57 (no result: ALR H2O2 inh)
COc1ccc(NC(=O)NNC(=O)c2cc3occc3n2C)c(OC)c1	HSF1 activator 133.3
COC(=O)c1ccc2c(=O)n(CC3CCCO3)c(SCC(=O)Nc3ccccc3OC)nc2c1 (stereo unspecified)	HSF1 activator 55.1
CCc1cc(CNC(=O)C2CCC(=O)N(CCc3cccc(F)c3)C2)on1 (stereo unspecified)	none (no result: PHOSPHO1 inh, ALR H2O2 inh, HCV core dimer)
CC1CCN(S(=O)(=O)c2cccc(C(=O)Nc3nncs3)c2)CC1	none
Cc1ccc(NC(=O)CSc2nc3ccccc3c(=O)n2CC2CCCO2)cc1 (stereo unspecified)	none
Cc1cc(CNC(=O)c2cccc(OC3CCN(S(=O)(=O)N(C)C)CC3)c2)on1	none
O=C(N/N=C/c1ccc(O)cc1O)C(=O)N/N=C/c1ccc(O)cc1O	AI-2 QS modul -85.8
CC1CC(C)(C)NC(=S)N1CCC(=O)N1CCc2ccccc2C1 (stereo unspecified)	none (no result: AI-2 QS modul)
CCc1ccc(N(CC(=O)NC(C)(C)C)C(=O)CCC(=O)Nc2ccccn2)cc1	none (no result: HCV core dimer)
Cc1c(N2C(=O)/C(=C/C3CC=CCC3)SC2=S)c(=O)n(-c2ccccc2)n1C (stereo unspecified)	ALR H2O2 inh 98.5
Cc1ccccc1-c1nc(CS(=O)CC(=O)NCCN2CCN(Cc3ccccc3)CC2)c(C)o1 (stereo unspecified)	ALR H2O2 inh 98.7
CN(C)c1ccc(-c2nc3cnccn3c2Nc2ccc3c(c2)OCCO3)cc1	ALR H2O2 inh 98.5
Nc1c(S(=O)(=O)c2ccccc2)c2nc3ccccc3nc2n1C1CC1	ALR H2O2 inh 98.5
COc1ccc(N2CC(NC(=O)N3CCN(c4ccccc4)CC3)CC2=O)cc1 (stereo unspecified)	ALR H2O2 inh 97 (no result: HSF1 activator, HSF1 inhib)
Cc1cccc(C)c1OCC(=O)OCC(=O)Nc1ccc(Cl)cn1	none (no result: AI-2 QS modul, PHOSPHO1 inh, HSF1 activator, HCV core dimer, HSF1 inhib)
COc1ccc(N(CC(=O)NCCC2=CCCCC2)S(=O)(=O)c2ccccc2)cc1	HSF1 activator 97
O=C(CSc1ccc2ccccc2c1)NCCCN1CCCC1=O	ALR H2O2 inh 100
COc1cccc(CNc2nc3ccccc3n2CCN2CCCCC2)c1OC	ALR H2O2 inh 99 (no result: AI-2 QS modul, HSF1 activator, HSF1 inhib)
CCC(C)c1ccc(O)c(NC(=O)c2cccnc2)c1 (stereo unspecified)	ALR H2O2 inh 95
COc1cccc(C(=O)NCC2(c3ccc(OC)c(OC)c3)CCCC2)c1	none
CCCC1Oc2ccccc2C(=O)N(CC(=O)c2ccc3c(c2)OCCO3)C1=O (stereo unspecified)	none
COCCN=C1Sc2nc3ccc(C)cc3cc2CN1Cc1ccco1	PHOSPHO1 inh 97
